Measurements: paper PMC6995037 (Biochemistry, 2015)
Entries after “also recorded” stand apart in the source; their conditions may differ. Read-outs that look alike come from different tables or passages of the source. No end group written: not given here.

B1: QT4p (peptide)
peptide: SYWSRSTTTQTDM
B2: QT1p (peptide)
peptide: SYRKAIDAATQTEE
B3: QT2p (peptide)
peptide: SYSVSEVGTQTSI
B4: ASCIZ: transcription factor ASCIZ with 17 motifs (protein, UniProt O43313 1-823, looked up)
ATM interactor: MAASEAAAAAGSAALAAGARAVPAATTGAAAAASGPWVPPGPRLRGSRPRPAGATQQPAVPAPPAGELIQPSVSELSRAVRTNILCTVRGCGKILPNSPALNMHLVKSHRLQDGIVNPTIRKDLKTGPKFYCCPIEGCPRGPERPFSQFSLVKQHFMKMHAEKKHKCSKCSNSYGTEWDLKRHAEDCGKTFRCTCGCPYASRTALQSHIYRTGHEIPAEHRDPPSKKRKMENCAQNQKLSNKTIESLNNQPIPRPDTQELEASEIKLEPSFEDSCGSNTDKQTLTTPPRYPQKLLLPKPKVALVKLPVMQFSVMPVFVPTADSSAQPVVLGVDQGSATGAVHLMPLSVGTLILGLDSEACSLKESLPLFKIANPIAGEPISTGVQVNFGKSPSNPLQELGNTCQKNSISSINVQTDLSYASQNFIPSAQWATADSSVSSCSQTDLSFDSQVSLPISVHTQTFLPSSKVTSSIAAQTDAFMDTCFQSGGVSRETQTSGIESPTDDHVQMDQAGMCGDIFESVHSSYNVATGNIISNSLVAETVTHSLLPQNEPKTLNQDIEKSAPIINFSAQNSMLPSQNMTDNQTQTIDLLSDLENILSSNLPAQTLDHRSLLSDTNPGPDTQLPSGPAQNPGIDFDIEEFFSASNIQTQTEESELSTMTTEPVLESLDIETQTDFLLADTSAQSYGCRGNSNFLGLEMFDTQTQTDLNFFLDSSPHLPLGSILKHSSFSVSTDSSDTETQTEGVSTAKNIPALESKVQLNSTETQTMSSGFETLGSLFFTSNETQTAMDDFLLADLAWNTMESQFSSVETQTSAEPHTVSNF
B5: LC8 (natural protein)
chain: MSDRKAVIKNADMSEEMQQDAVDCATQALEKYNIEKDIAAYIKKEFDKKYNPTWHCIVGRNFGSYVTHETRHFIYFYLGQVAILLFKSG
B6: Chica_(410–478) (domain or fragment, human, UniProt Q9H4H8 410-478, looked up)
chain: QTSITTACAGTQTAVITRIASSQTTIWSRSTTTQTDMDENILFPRGTQSTEGSPVSKMSVSRSSSLKSS

Tests used:
LC8 [1] = target: T1, LC8 (Drosophila melanogaster, UniProt Q24117); settings: read-out: binding affinity; Pak1; cited from earlier work
LC8 [2] = target: T1, LC8; assay: Isothermal titration calorimetry of LC8 binding to Chica motif peptides; settings: for relative affinity, in words: comparison between Chica motif peptides; for fold weaker affinity than QT1p: relative to QT1p (Kd 0.4 μM)
Summary of the method: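 Synthetic peptides of Chica motifs, with added non-native N-terminal residues for solubility and A280 quantitation, at 280–300 μM final in 50 mM sodium phosphate, 50 mM NaCl, 0.5 mM sodium azide, pH 7.5. Titrated into 30–35 μM LC8 in the cell at 25 °C. Peak areas were fitted to a single-site model for N, Kd, ΔH and ΔS. Values are the average of three independent experiments.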

LC8 [3] = target: B5; assay: ITC
LC8 [4] = target: T1, LC8; settings: of 17 motifs; cited from earlier work
Chica_(410–478) = target: B6; assay: ITC
LC8 [5] = target: B5; assay: ITC; remark: listed apart in the source

Pak1: LC8 recognition motif of Pak1 (TPTRDVATSP)
Kd (LC8 [1]): 42.7 µM

SYSVSEVGTQTSI [QT2p]
relative affinity, in words (LC8 [2]; ITC, listed as QT2): bind LC8 with a similar affinity | fold weaker affinity than QT1p (LC8 [2]): over 10 fold

SYTTACAGTQTAV [QT3p]
binding to LC8, in words (LC8 [2]; ITC, 25 °C, pH 7.5): too weak to be measured accurately by ITC; also recorded: immeasurably weak

SYWSRSTTTQTDM [QT4p]
relative affinity, in words (LC8 [2]; ITC): bind LC8 with a similar affinity | fold weaker affinity than QT1p (LC8 [2]): over 10 fold

B1
Kd (LC8 [3]): 5.2 ± 0.1 µM | dH (LC8 [3]): -8.2 ± 0.1 kcal/mol | stoichiometry N (LC8 [3]): 1

B2
dH (LC8 [3]): -6.8 ± 0.2 kcal/mol | stoichiometry N (LC8 [3]): 1

B3
Kd (LC8 [3]): 6.3 ± 0.4 µM | dH (LC8 [3]): -8.5 ± 1.1 kcal/mol | stoichiometry N (LC8 [3]): 1

B4
number of motifs that bind LC8 (LC8 [4]): 11

B5
dH (Chica_(410–478)): -7.6 ± 0.2 kcal/mol | stoichiometry N (Chica_(410–478)): 3

B6
Kd (LC8 [5]): 400 ± 100 nM
